Like-named read-outs stand apart in the source and are kept apart here.
Key:
[1] = type: in vivo, human; conditions: for AUC(0-inf) / AUC(0-t) / Cmax / Tmax / Vd/F / half-life: both, human, plasma, po; for CL/F: healthy subjects, mean (% CV)
Method in brief: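 Healthy subjects given a single oral dose; plasma parameters derived by non-compartmental analysis of pooled phase I data. Reported as mean and % coefficient of variation, except Tmax as median (minimum–maximum). AUC taken both to infinity and to the last quantifiable concentration. CL/F is total clearance, and Vz/F is the terminal-phase apparent volume after extravascular dosing.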

[2] = type: in vivo, human; conditions: for AUC(0-t) / Tmax / Vd/F / half-life: both, human, plasma, oral; for AI (accumulation index = AUC(0–tau) at steady state/AUC(0–24) day 1) / CL/F / C max: healthy subjects, mean (% CV); for C max: steady state
CYP2A6 = target: T1, CYP2A6 (Homo sapiens, UniProt P11509); assay: In-vitro CYP inhibition in pooled human liver microsomes; type: in vitro ADME; conditions: data on file
T1 sequence (P11509 1-494): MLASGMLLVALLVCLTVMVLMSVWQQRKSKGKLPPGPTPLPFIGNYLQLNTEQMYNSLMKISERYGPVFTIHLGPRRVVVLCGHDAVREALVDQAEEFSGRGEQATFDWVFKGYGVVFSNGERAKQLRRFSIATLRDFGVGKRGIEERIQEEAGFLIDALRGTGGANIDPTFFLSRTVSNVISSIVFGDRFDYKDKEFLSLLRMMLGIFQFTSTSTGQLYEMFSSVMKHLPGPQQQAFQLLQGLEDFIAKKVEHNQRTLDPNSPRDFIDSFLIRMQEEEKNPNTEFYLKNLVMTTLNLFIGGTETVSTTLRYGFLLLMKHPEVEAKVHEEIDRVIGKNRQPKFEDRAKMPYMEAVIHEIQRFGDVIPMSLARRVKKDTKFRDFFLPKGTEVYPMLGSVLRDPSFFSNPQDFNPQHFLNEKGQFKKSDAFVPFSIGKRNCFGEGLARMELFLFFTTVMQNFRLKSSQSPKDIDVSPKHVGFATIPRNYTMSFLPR

CYP3A4/5 = assay: as above; type: in vitro ADME; conditions: data on file
CYP2C19 = CYP2C19 (Homo sapiens, UniProt P33261); assay: as above; type: in vitro ADME
Chain of CYP2C19 (P33261 whole entry): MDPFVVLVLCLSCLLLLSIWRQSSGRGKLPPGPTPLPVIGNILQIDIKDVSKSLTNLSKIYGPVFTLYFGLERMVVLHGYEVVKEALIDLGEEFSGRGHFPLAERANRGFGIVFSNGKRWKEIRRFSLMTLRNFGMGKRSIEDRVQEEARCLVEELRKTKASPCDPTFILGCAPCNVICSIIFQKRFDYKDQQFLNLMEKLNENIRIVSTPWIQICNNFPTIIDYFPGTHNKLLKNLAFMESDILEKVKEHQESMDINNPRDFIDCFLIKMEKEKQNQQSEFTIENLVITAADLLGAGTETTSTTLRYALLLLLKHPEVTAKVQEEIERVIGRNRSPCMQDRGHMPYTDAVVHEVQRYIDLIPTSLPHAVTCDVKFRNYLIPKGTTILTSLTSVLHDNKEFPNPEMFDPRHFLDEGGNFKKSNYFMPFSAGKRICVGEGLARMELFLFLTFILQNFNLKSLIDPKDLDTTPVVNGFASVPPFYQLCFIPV

CYP2C9 = CYP2C9 (Homo sapiens, UniProt P11712); assay: as above; type: in vitro ADME
Chain of CYP2C9 (P11712 whole entry): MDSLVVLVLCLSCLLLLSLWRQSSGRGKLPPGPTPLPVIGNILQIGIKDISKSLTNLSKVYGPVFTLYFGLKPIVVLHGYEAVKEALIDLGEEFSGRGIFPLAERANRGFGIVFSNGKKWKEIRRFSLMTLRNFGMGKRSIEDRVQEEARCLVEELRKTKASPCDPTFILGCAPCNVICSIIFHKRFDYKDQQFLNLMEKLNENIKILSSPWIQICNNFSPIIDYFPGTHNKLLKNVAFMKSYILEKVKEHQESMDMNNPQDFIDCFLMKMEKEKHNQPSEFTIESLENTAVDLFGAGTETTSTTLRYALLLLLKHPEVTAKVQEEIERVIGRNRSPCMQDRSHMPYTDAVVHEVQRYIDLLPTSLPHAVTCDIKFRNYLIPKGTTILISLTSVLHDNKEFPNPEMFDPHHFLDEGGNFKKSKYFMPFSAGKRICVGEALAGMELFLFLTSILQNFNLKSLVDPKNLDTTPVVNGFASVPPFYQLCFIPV

[3] = Tolerability / adverse events in phase I studies; type: in vivo, human; conditions: phase I data grouped by CYP2D6-predicted phenotypes
[4] = once-daily dosing; cited from earlier work
[5] = cited from earlier work
[6] = cited from earlier work; remark: listed apart in the source
SERT = conditions: Japanese and white male individuals, cited from earlier work
[7] = 10 or 40 mg once daily; ICH E14 definitions; cited from earlier work
[8] = once-daily 10 mg; 21 young individuals; cited from earlier work
[9] = cited from earlier work; remark: listed apart in the source
5-HT1A receptor = conditions: in vitro; cited from earlier work
5-HT1B receptor = conditions: in vitro; cited from earlier work
[10] = pooled human liver microsomes, CYP isozyme-specific probe substrates, data on file
[11] = mild-to-moderate hepatic impairment, single dose 10 mg (Fig. 2)
[12] = severe hepatic impairment, single dose 5 mg

Br.Cc1ccc(Sc2ccccc2N2CCNCC2)c(C)c1 [vortioxetine, 1-[2-(2,4-dimethyl-phenylsulfanyl)-phenyl]-piperazine, hydrobromide]
time to reach maximum observed plasma concentration ([1]; after single or multiple dosing (Tables 1, 2)): 7 to 11 h
AUC(0-inf) ([1]; 5 mg): 188 ng·h/mL
AUC(0-t) ([1]; 5 mg): 157 ng·h/mL
Cmax ([1]; 5 mg): 1.87 ng/mL
Tmax ([1]; 5 mg): 11 h
Vd/F ([1]; 5 mg): 2740 L
half-life ([1]; 5 mg): 2.89 days
AUC(0-inf) ([1]; 10 mg): 273 ng·h/mL
AUC(0-t) ([1]; 10 mg): 255 ng·h/mL
Cmax ([1]; 10 mg): 4.6 ng/mL
Tmax ([1]; 10 mg): 8 h
Vd/F ([1]; 10 mg): 2770 L
half-life ([1]; 10 mg): 2.53 days
AUC(0-inf) ([1]; 20 mg): 646 ng·h/mL
AUC(0-t) ([1]; 20 mg): 561 ng·h/mL
Cmax ([1]; 20 mg): 8.11 ng/mL
Tmax ([1]; 20 mg): 10 h
Vd/F ([1]; 20 mg): 3290 L
half-life ([1]; 20 mg): 2.68 days
estimated total clearance (CL/F) ([1]; oral, single or multiple doses (Tables 1, 2)): 30 to 41 L/h
CL/F ([1]; single oral dose 5 mg): 29.62 (35) L/h
CL/F ([1]; single oral dose 10 mg): 40.52 (40) L/h
CL/F ([1]; single oral dose 20 mg): 41.47 (60) L/h
AUC(0-t) ([2]; 5 mg): 175 ng·h/mL
Tmax ([2]; 5 mg): 7 h
Vd/F ([2]; 5 mg): 2500 L
half-life ([2]; 5 mg): 2.5 days
AUC(0-t) ([2]; 10 mg): 344 ng·h/mL
Tmax ([2]; 10 mg): 8 h
Vd/F ([2]; 10 mg): 3290 L
half-life ([2]; 10 mg): 2.45 days
AUC(0-t) ([2]; 20 mg): 646 ng·h/mL
Tmax ([2]; 20 mg): 8 h
Vd/F ([2]; 20 mg): 3370 L
half-life ([2]; 20 mg): 2.68 days
AI (accumulation index = AUC(0–tau) at steady state/AUC(0–24) day 1) ([2]; multiple doses 5 mg): 5.17 (27)
CL/F ([2]; multiple doses 5 mg): 32.96 (33) L/h
C max ([2]; multiple doses 5 mg): 8.69 (42) ng/mL
AI (accumulation index = AUC(0–tau) at steady state/AUC(0–24) day 1) ([2]; multiple doses 10 mg): 4.87 (34)
CL/F ([2]; multiple doses 10 mg): 38.27 (60) L/h
C max ([2]; multiple doses 10 mg): 17.92 (44) ng/mL
AI (accumulation index = AUC(0–tau) at steady state/AUC(0–24) day 1) ([2]; multiple doses 20 mg): 5.68 (38)
CL/F ([2]; multiple doses 20 mg): 40.11 (47) L/h
C max ([2]; multiple doses 20 mg): 33.03 (38) ng/mL
accumulation index (AUC(0–24) ratio steady state / single dose) ([2]; multiple doses of 5–20 mg (Table 2)): 5–6
inhibitory in-vitro effect on CYP2A6 (CYP2A6): no inhibitory in-vitro effect
inhibitory in-vitro effect on CYP3A4/5 (CYP3A4/5): no inhibitory in-vitro effect
ratio of maximum plasma concentration of inhibitor (I) and Ki (CYP2C19; CYP2C19, much smaller than): smaller than 0.1
inhibitory effect on CYP2C19 (CYP2C19; [10]): inhibitory effect
ratio of maximum plasma concentration of inhibitor (I) and Ki (CYP2C9; CYP2C9, much smaller than): smaller than 0.1
inhibitory effect on CYP2C9 (CYP2C9; [10]): inhibitory effect
overall incidence of adverse events, CYP2D6 PMs vs non-PMs [3]: no clinically relevant differences
time to steady-state plasma concentrations [4]: ≤ 2 weeks
fraction of unbound parent drug, hepatically impaired vs healthy [5]: no differences
AUC(0–t) lower than healthy cohorts [5, 11]: up to 9%
C max lower than healthy cohorts [5, 11]: up to 16%
AUC(0–t) higher than healthy controls [5, 12]: 10%
C max lower than healthy controls [5, 12]: 24%
plasma protein binding, renally compromised vs healthy controls [6]: no difference
C max lower than healthy controls ([6]; end-stage renal disease, single dose 10 mg (Fig. 2)): 27%
predicted exposure, difference from healthy control group ([6]; linear regression on creatinine clearance): ≤ 30%
AUC(0–t) higher than healthy controls ([6]; mild renal impairment, single dose 10 mg): 9%
C max difference from healthy controls ([6]; mild, moderate, or severe renal impairment, single dose 10 mg): ≤ 11%
AUC(0–t) higher than healthy controls ([6]; moderate renal impairment, single dose 10 mg): 16%
AUC(0–t) higher than healthy controls ([6]; severe renal impairment, single dose 10 mg): 11%
SERT occupancy (SERT; 5-mg dose): approximately 50%
SERT occupancy (SERT; 10-mg dose): ~65%
SERT occupancy (SERT; 20-mg dose): above 80%
effect on cardiac repolarization [7]: unlikely to affect cardiac repolarization
impairment of driving, cognitive function, or psychomotor skills [8]: not to impair
arachidonic acid-, adenosine diphosphate-, or collagen-induced platelet aggregation ([9]; vortioxetine 10 mg added to aspirin 150 mg): did not change
International Normalized Ratio or prothrombin times between groups ([9]; vortioxetine 10 mg with stable warfarin doses (1–10 mg), day 14): no difference
action at 5-HT1A receptor (5-HT1A receptor): agonist
action at 5-HT1B receptor (5-HT1B receptor): partial agonist

Source: PMC5973995 (Clinical Pharmacokinetics, 2017)
